Screening data: PubChem, Sanford-Burnham Center for Chemical Genomics
Shown are actives, neighbours in structure and some others; about 2.3% of the full set was active somewhere.
DNMT1 block = inhibitors of human DNMT1; DNMT1 molecular beacon, Hinp1I cleavage, fluorescence; inhibition (reported as % activation of signal), % at 10 µM; 360,000 compounds, 0.83% hits; in the data active = inhibition above about 50%
Scp-1 inhibitor = inhibitors of human Scp-1 phosphatase | inhibition, % at 20 µM | 340,000 compounds, 0.88% hits | Q9GZU7 | Recombinant Scp1, phosphopeptide, malachite green phosphate absorbance;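 active = inhibition above about 50% at 20 µM, limit read from the data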;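 note: plate controls were DMSO wells with enzyme for no effect and wells lacking enzyme for full effect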
Target sequence (Q9GZU7 76-261 limits assumed): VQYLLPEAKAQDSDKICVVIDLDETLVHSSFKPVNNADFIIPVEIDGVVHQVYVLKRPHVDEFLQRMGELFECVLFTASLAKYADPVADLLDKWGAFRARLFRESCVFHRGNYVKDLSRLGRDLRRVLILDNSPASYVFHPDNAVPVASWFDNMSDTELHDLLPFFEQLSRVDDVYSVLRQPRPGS
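Incubation: 45 min enzyme reaction at room temperature / System: truncated SCP-1 phosphatase (76-261aa) / Reagent: Phospho 17-mer peptide substrate / Buffer or medium: Acidic Tris acetate buffer with magnesium and detergent / Signal: absorbance at 630 nm / Doses: one concentration, 20 µM, with 1.0% DMSO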
SUMO1 PPI mod = modulators of human SUMO1-mediated protein-protein interactions. P63165. SUMO1 binding to a labelled peptide, TR-FRET, 1 h. inhibition, % at 20 µM. 360,000 compounds, 0.33% hits; in the data active = inhibition above about 37%
Target sequence (P63165 whole entry, looked up): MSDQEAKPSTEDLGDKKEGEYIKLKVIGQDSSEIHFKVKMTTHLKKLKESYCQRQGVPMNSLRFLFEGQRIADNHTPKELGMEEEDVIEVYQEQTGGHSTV
Rpn11 inh = blocks the human proteasome subunit Rpn11; O00487; human 26S proteasome, Ub4-pepOG fluorescence polarization; 20S core pre-blocked with epoxomicin; inhibition, % at 20 µM; 360,000 compounds, 0.59% hits; AID 588493;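 active = inhibition at 20 µM, scaled to each plate's controls, above about 33%, limit read from the data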
LMPTP inh = blocks human LMPTP phosphatase. P24666. 360,000 compounds, 0.22% hits. AID 651560. recombinant LMPTP-A, OMFP fluorogenic substrate, fluorescence intensity. inhibition, % at 20 µM;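 active = compounds that cut the enzyme signal by at least half of the control window in the single-dose screen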;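 note: plate controls were DMSO wells with enzyme plus substrate for no effect and substrate without enzyme for full effect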
Target sequence (P24666 whole entry, looked up): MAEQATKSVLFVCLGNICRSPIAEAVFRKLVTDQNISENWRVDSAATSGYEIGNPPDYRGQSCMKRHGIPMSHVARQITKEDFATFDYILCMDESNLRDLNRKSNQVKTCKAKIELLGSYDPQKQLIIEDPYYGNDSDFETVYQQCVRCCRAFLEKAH
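Buffer or medium: Bis-Tris pH 6.0, DTT, detergent; Assay system: LMPTP-A enzyme; Quantity: 0.625 nM enzyme; Detection: endpoint fluorescence intensity; Times: 50 min dark incubation at room temperature; Controls: substrate-only low control, DMSO enzyme-plus-substrate high control; Doses: single 20 µM dose; Read-out: percent inhibition versus substrate-only and uninhibited controls; Reagent: 400 µM OMFP.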
STEP block = inhibitors of human striatal-enriched phosphatase STEP. inhibition, % at 20 µM. 360,000 compounds, 0.25% hits. recombinant STEP, OMFP fluorogenic substrate, fluorescence. P54829;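 active = inhibition at 20 µM, scaled per plate between control wells, above about 37%, limit read from the data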;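 note: 0% = DMSO with enzyme and substrate and 100% = substrate only without enzyme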
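System: STEP phosphatase, cell-free reaction; Buffer or medium: Bis-Tris pH 6.0 buffer with DTT, detergent; Incubation: 20 min at room temperature, dark; Measured by: fluorescence, 480/540 nm.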
Scp-1 conf = confirmation of human Scp-1 phosphatase inhibitors. shares compounds with Scp-1 inhibitor. recombinant SCP-1 catalytic domain, phosphate release, malachite green absorbance. inhibition, % at 20 µM. 2,500 compounds, 61% hits;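 note: plate controls were DMSO with enzyme for no effect and buffer wells lacking enzyme for full effect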
MG interference = counter-screen for Scp-1 inhibitors: colorimetric interference. shares compounds with Scp-1 inhibitor. apparent inhibition (interference), % at 20 µM. Colorimetric interference counterscreen, malachite green absorbance 630 nm. 2,500 tested, under 10 active;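 note: compounds added after enzyme reaction finished so only phosphate colour detection is probed; plate controls were DMSO wells with completed Scp-1 reaction for no effect and substrate wells lacking enzyme for full effect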
Scp-1 Tm shift = validation of human Scp-1 inhibitors by thermal shift binding | shares compounds with Scp-1 inhibitor | Recombinant SCP1, Sypro Orange thermal shift Tm | thermal shift relative to vanadate control, % at 40 µM | 1,500 compounds, 25% hits | AID 540329;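 active = substances whose mean melting-temperature shift, as a percentage of the reference inhibitor's shift, reaches about 5.3%, limit read from the data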;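 note: 0% = Tm of DMSO wells and 100% = Tm with sodium orthovanadate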
DNMT1 inh conf = DNMT1 inhibition confirmation, single concentration | shares compounds with DNMT1 block | DNMT1 molecular beacon HinP1I cleavage, fluorescence | inhibition, % at 10 µM | 2,300 compounds, 8% hits | AID 602385;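 active = average inhibition of at least 30% in the single-concentration confirmation test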
DNMT1 interf = counter-screen for DNMT1 inhibitors: spectral interference; shares compounds with DNMT1 block; AID 602387; 2,300 compounds, 1% hits; DNMT1 molecular beacon spectral interference counterscreen, fluorescence 485/520; activation (fluorescence interference), % at 10 µM;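 active = activation of at least 30% at 10 µM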;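 note: DNMT1 catalytic domain with a HinP1I cleavage step and a FAM/dabcyl DNA beacon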
Rpn11 inh conf = confirmation of human proteasome Rpn11 inhibitors; shares compounds with Rpn11 inh; purified human 26S proteasome, Ub4-pepOG fluorescence polarization; proteasome pretreated with epoxomicin; inhibition, % at 20 µM; 1,900 compounds, 29% hits; AID 602318; in the data active = inhibition above about 40%
MMP-2 inh = blocks human MMP-2, flagging nonselective RPN11 hits; shares compounds with Rpn11 inh; inhibition, % at 20 µM; 1,900 compounds, 4% hits; recombinant MMP-2, FRET peptide cleavage fluorescence; in the data active = inhibition above about 40%;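 note: human MMP-2 activated beforehand with APMA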
Thrombin FP = blocks bovine thrombin, flagging nonselective RPN11 hits; shares compounds with Rpn11 inh; bovine thrombin cleavage of Ub4-pepOG, fluorescence polarization; inhibition, % at 20 µM; 1,900 compounds, 13% hits; AID 602333;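 active = mean inhibition at least 40% at 20 µM, or signal 3 deviations below plate average, so some actives read negative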;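 note: plate controls were thrombin with DMSO for no effect and buffer wells lacking thrombin for full effect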
STEP conf = STEP (human) phosphatase inhibition, single concentration confirmation; recombinant STEP, OMFP fluorogenic substrate, fluorescence; shares compounds with STEP block; inhibition, % at 20 µM; 520 compounds, 32% hits; call rule not given here;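 note: 0% = enzyme with substrate plus DMSO and 100% = substrate without enzyme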
An asterisk follows results filed as active; . = no result shown.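 Rule for the calls, unless noted: active = inhibition of at least 30% at 20 µM; inactive = the rest.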

SMILES | DNMT1 block | Scp-1 inhibitor | SUMO1 PPI mod | Rpn11 inh | LMPTP inh | STEP block | Scp-1 conf | MG interference | Scp-1 Tm shift | DNMT1 inh conf | DNMT1 interf | STEP conf | others
COCCCNc1nc(CC(C)C)nc2c1nnn2Cc1ccccc1 | -4 | -4 | -2 | 7 | 1 | 1 | . | . | . | . | . | .
CCCCN(C(=O)c1cc(S(=O)(=O)N2CCOCC2)ccc1N1CCOCC1)c1ccccc1 | 0 | . | -2 | 0 | 0 | -1 | . | . | . | . | . | .
O=C(Cn1nnc(-c2ccc(NC(=O)c3ccccc3F)cc2)n1)NCc1ccc(F)cc1 | 77* | 52* | 6 | 14 | 39 | 65* | 68* | -15 | 8.1* | 1 | -4 | 20
O=C(O)CSc1ncnc2c1sc1nc(-c3ccccc3)c3c(c12)CCC3 | -1 | 78* | 31 | 30 | 2 | 48* | 53* | -11 | -9 | . | . | 34
COc1ccc2cc3c(N)nn(C(=O)c4cccc(F)c4)c3nc2c1 | 43 | 96* | 85* | . | 26 | 96* | 60* | -16 | -22 | . | . | 21*
CN(CC(=O)Nc1ccccc1C(F)(F)F)C(=O)CCc1nc2sc3c(c2c(=O)[nH]1)CCCC3 | 2 | -4 | -19 | 17 | 0 | -2 | . | . | . | . | . | .
CC(C(=O)Nc1cccc(S(=O)(=O)N2CCOCC2)c1)N1CCN(c2ccc(F)cc2)CC1 (stereo unspecified) | 1 | -3 | -3 | -2 | 0 | 0 | . | . | . | . | . | .
CCN(c1ccccc1)S(=O)(=O)c1cc(C(=O)O)ccc1C | 85* | 56* | 12 | 10 | 60* | 95* | 46* | -15 | 0 | 0 | 1 | 19
O=c1cc(-c2ccsc2)oc2cc(-c3ccc4c(c3)OCO4)ccc12 | 61* | 68* | 7 | 35 | 68* | 46* | 53* | -19 | -2 | 0 | -1 | 7
Cc1cc(C(=O)N/N=C/c2ccc(-c3cccc(Cl)c3Cl)o2)n[nH]1 | 52* | 61* | 0 | 59* | 49 | 61* | 88* | -5 | 2 | 17 | 3 | 0 | Rpn11 inh conf=22;MMP-2 inh=-34;Thrombin FP=-13
O=C(Nc1ccc2oc(-c3ccccc3F)nc2c1)c1ccc([N+](=O)[O-])o1 | 108* | 101* | 98* | . | 90* | 99* | 95* | -7 | -6 | 6 | -5 | 16
CN(C(=O)c1cccc(NC(=O)Cc2cccc(NC(=O)C3CCN(C(=O)c4ccccc4)CC3)c2)c1)C1CC1 | 4 | -17 | 3 | -4 | -2 | -2 | . | . | . | . | . | .
C/C(N)=C(/C#N)C(=O)CSc1nnc(Nc2ccccc2)s1 | -1 | -13 | 8 | -5 | -1 | -2 | . | . | . | . | . | .
O=C(O)c1ccc2c(c1)C(=O)N(c1cccc(-c3nc4ccccc4s3)c1)C2=O | 1 | 93* | -5 | 3 | 4 | 81* | 86* | -6 | 5.4* | . | . | 47*
